Shown are actives, neighbours in structure and some others; about 1.8% of the full set was active somewhere.
TRAIL sens C8: caspase-8 TRAIL sensitization; NB7+C8 cells + TRAIL, ATPlite viability luminescence; inhibition (viability loss, TRAIL sensitization), % at 10 µM; actives 1% (n = 360,000);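 active means compounds causing at least 50% loss of cell viability in the single-dose screen, relative to plate controls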
STAT1 inh: reduces IFN-gamma driven STAT1 reporter signal; NIH 3T3 STAT1-luciferase reporter, luminescence; inhibition, % at 5.5 µM; actives 0.35% (n = 200,000); AID 920;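 active means inhibition above a set limit, the mean inhibition across all tested compounds plus 3 SD, cut at about 34% in these data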
STAT3 activator: increases IL-6 driven STAT3 reporter signal. U3A cells, IL-6 STAT3-luciferase reporter, luminescence; 100% = signal with IL-6 EC80 alone. activation (% of control), % at 5.6 µM. actives 0.91% (n = 190,000). AID 871;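 active means activation above the screen-wide mean of compound activation plus 3 SD, cut at about 130% in these data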
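Test system: Human STAT1-deficient U3A cells with stable STAT3-luciferase reporter | Also added: Interleukin-6, 33 ng/mL | Timing: Compound pre-incubation 1 h before IL-6, then 6 h stimulation at 37 °C | Technique: Luciferase reporter luminescence | Read-out: Percent of IL-6-only median luminescence | Benchmarks: IL-6-only wells as 100% reference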
STAT3 inh: reduces IL-6 driven STAT3 reporter signal | U3A cells, IL-6 STAT3-luciferase reporter, luminescence; host cell line lacks STAT1 | inhibition, % at 5.5 µM | actives 0.89% (n = 190,000);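 active means inhibition above the mean inhibition across all screened compounds plus 3 SD, cut at about 44% in these data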
PPC-1+TRAIL kill: kills PPC-1 cancer cells in the presence of TRAIL. PPC-1 cells + TRAIL, ATPLite viability luminescence. cell killing (% activity), % at 4 µM or 5 µM. actives 0.41% (n = 220,000);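 active means cell killing above 50% in the first pass at 4 µM, then a duplicate retest at 5 µM averaging 50% or more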
Numbers stand for hits; n = inactive; x = no result shown.

SMILES | TRAIL sens C8 | STAT1 inh | STAT3 activator | STAT3 inh | PPC-1+TRAIL kill
CCC(C)(C)c1ccc(OCC(=O)Nc2ccncc2)cc1 | n | x | x | x | x
O=C(CN1C(=O)c2ccccc2S1(=O)=O)c1cccc(Br)c1 | n | x | x | x | x
COc1ccc(C(=O)OCC(=O)NCC2CCCCC2)c(OC)c1 | n | x | x | x | x
Nc1nc(Br)c2c(F)cccc2c1-c1ccc(F)cc1 | n | n | n | n | n
O=[N+]([O-])c1ccc(N/N=C/c2cccc(O)c2O)c(S(=O)(=O)N2CCOCC2)c1 | n | n | n | n | n
O=C(C1CCC(=O)N(C2CC2)C1)N1CCC(Oc2cccc(C(F)(F)F)c2)CC1 (stereo not given) | n | x | x | x | x
Cc1c(NC(=O)COC(=O)c2cc(-c3ccc(-c4ccccc4)cc3)nc3ccccc23)c(=O)n(-c2ccccc2)n1C | 87 | n | n | n | 81
COc1ccc2oc(-c3ccc(NC(=O)c4ccc(N5CCOCC5)c([N+](=O)[O-])c4)cc3)nc2c1 | 50 | n | n | n | n
Cc1ccc(Oc2ccc(S(=O)(=O)N3CCOCC3)cc2C(N)=O)cc1C | n | x | x | x | x
O=C1CC2(CCN(C(=O)c3c(F)cccc3F)CC2)Oc2ccccc21 | n | x | x | x | x
CCOc1ccc(/C=C2\CCc3ccccc3C2=O)cc1 | 77 | x | x | x | n
COc1ccc(C2=Nn3c([n+](C)c4ccccc43)SC2)cc1 | n | 34.7 | n | n | n
COc1cc(OC)cc(OC(=O)C2CCN(C3=NS(=O)(=O)c4ccccc43)CC2)c1 | n | x | x | x | x
Cc1cccc(/C=N\NC(=O)c2ccc(Cl)cc2)c1O | 55 | n | n | n | n
O=C(N=Nc1c(O)[nH]c2ccc(Br)cc12)c1cc(-c2cccs2)nc2ccccc12 | 87 | n | n | n | n
CCN1/C(=C/c2cccc[n+]2C)Sc2ccc(OC)cc21 | 54 | x | x | x | x
Cc1ccc(-c2nnc(NC(=O)c3ccco3)s2)cc1 | 67.9 | x | x | x | x
COC(=O)c1ccc2c(c1)C(C)(C)C(/C=C/c1ccc(OC)c(OC)c1OC)=[N+]2C | 67 | n | n | n | n
CN(C)c1ccc(-c2cc3ccccc3c(=O)o2)cc1 | 57 | x | x | x | x
Cc1ccc(C(=O)O/N=C(\N)Cc2cccs2)c(Cl)c1 | 96 | x | x | x | x
Cc1ccc(Cn2ccsc2=NC(=O)COC(=O)c2ccc(NC(=O)CC#N)cc2)cc1 | n | x | x | x | x
Cc1cc2ncc(-c3cccs3)nc2cc1C | 69 | x | x | x | x
CCN(CC)c1ccc2cc(C(C)=O)c(=O)oc2c1 | n | n | n | n | n
Cc1ccc(Nc2c(-c3ccc(N4CCOCC4)cc3)nc3cnccn23)cc1 | n | x | x | x | n
O=c1[nH]c(=S)[nH]c2c1C(C1CCCCC1)OC(C1CCCCC1)C2 (stereo not given) | n | x | x | x | x
SMILES | TRAIL sens C8 | STAT1 inh | STAT3 activator | STAT3 inh | PPC-1+TRAIL kill
Cn1c(Nc2ccccc2)nc2ccccc21 | n | x | x | x | x
CCOc1ccc2nc(N3C(=O)CNC3=S)sc2c1 | 59 | x | x | x | n
Cc1ccc(NC(=O)COC(=O)CC2CC3CCC2C3)cc1S(=O)(=O)N1CCOCC1 (stereo not given) | n | x | x | x | x
C(=C\c1ccc2ccccc2n1)/c1ccccc1 | 72.8 | x | x | x | n
O=C(COc1ccc(F)cc1)Nc1c(C(=O)N2CCC(N3CCCCC3)CC2)oc2ccccc12 | n | x | x | x | x
O=C(Nc1nc(-c2cccs2)cs1)c1ccc(S(=O)(=O)N2CCCC2)cc1 | n | n | n | n | n
Brc1ccc(-c2csc(-c3c[nH]c4ccccc34)n2)cc1 | n | n | n | n | n
CN(NC(=O)c1cccc(Cl)c1)c1nc(-c2ccccc2)nnc1C(F)(F)F | 53 | n | n | n | n
Cc1ccccc1Nc1c(-c2ccc(N3CCOCC3)cc2)nc2cnccn12 | 48 | x | x | x | n
COc1ccc2cc(/C=C/C(=O)c3ccco3)c(Cl)nc2c1 | x | n | n | n | n
Cc1nn(-c2ccccc2)c(C)c1/C=N/NC(=O)c1cc(-c2ccc(Cl)s2)[nH]n1 | 46.5 | n | n | n | n
Nc1ccccc1C(=O)N=Nc1[nH]c(N)c2ccccc12 | 51 | n | n | n | n
COc1ccc(CCN(C)CC(=O)Nc2c(C)cc(C)cc2C)cc1OC | n | x | x | x | x
O=C(COc1ccc2c(c1)CCC2)NCc1cccc(Cl)c1 | n | n | n | n | n
Cc1ccc(C(=O)Nc2nnc(NC(=S)Nc3ccccc3)s2)cc1 | n | n | n | n | n
c1ccc(-c2cnc(-c3ccccc3)nn2)cc1 | 52 | x | x | x | x
COc1ccc(-c2ccc(NC(=O)c3ccco3)cc2)nn1 | 83 | x | x | x | x
O=C(COc1ccccc1)Nc1nc(-c2ccc(S(=O)(=O)N3CCOCC3)cc2)cs1 | n | n | n | n | n
COc1ccc(-c2cc(C(=O)OCC(=O)Nc3cc(C)on3)c3ccccc3n2)cc1OC | n | n | n | n | n
COC(=O)C1OC1c1cc([N+](=O)[O-])ccc1OC (stereo not given) | n | x | x | x | x
Cc1ccnc(NC(=S)NC(=O)c2ccco2)c1 | 53 | n | n | n | n
CCOC(=O)c1cc(-c2ccccc2)nc2ccc(C)cc12 | n | x | x | x | n
COc1ccc(C(=O)NOCc2ccccc2)cc1 | 56 | x | x | x | x
COc1ccc(C2CC(c3cccs3)=NN2C(=O)c2ccccc2)cc1OC (stereo not given) | n | x | x | x | x
CC(C)Cn1c(N)c(C(=O)CSc2ncccn2)c(=O)n(C)c1=O | n | x | x | x | x
SMILES | TRAIL sens C8 | STAT1 inh | STAT3 activator | STAT3 inh | PPC-1+TRAIL kill
Cc1ccnc(NC(=O)c2cc3ccccc3o2)c1 | 86 | x | x | x | x
COc1ccc(/C=C/C(=O)N(CCC(N)=O)c2ccccc2)cc1S(=O)(=O)N1CCOCC1 | n | x | x | x | x
Cc1ccc(-n2nnnc2SCn2nnc3ccccc3c2=O)cc1 | n | n | n | n | n
O=C(NC1CC1)c1ccc2nc([C@@H]3O[C@H](CO)[C@H](O)[C@H](O)[C@H]3O)[nH]c2c1 | n | x | x | x | x
Cc1cc(NC(=O)c2cncc(Br)c2)ccc1NC(=O)c1cc2ccccc2o1 | 60 | x | x | x | x
Cc1ccc(NC(=O)c2nc(S(=O)(=O)Cc3ccccc3C)ncc2Cl)cc1C | 58 | x | x | x | x
Cc1ccc(Nc2nnc(SCC(=O)c3c(N)n(C4CC4)c(=O)[nH]c3=O)s2)cc1C | 55.3 | x | x | x | x
O=C(O)c1cccc(-c2nnn(Cc3ccccc3)n2)c1 | n | n | n | n | n
Cc1cccc(/C(N)=N/OC(=O)c2ccoc2C)c1 | 91 | x | x | x | x
OC(CNCC1COc2ccccc2O1)COc1ccccc1F (stereo not given) | n | x | x | x | x
CCn1c(C)nc2cc(C(=O)N/N=C/c3cccc(O)c3O)ccc21 | 52 | n | n | n | n
c1ccc(-c2cnc(-c3ccccn3)nn2)cc1 | 58 | x | x | x | x
Cc1ccc(S/C=C\C(=O)c2ccccc2)cc1 | 55 | n | n | n | n
Cc1ccnc(NC(=O)CNC(=O)c2cccs2)c1 | n | x | x | x | x
COc1ccc(C2CC(c3cccs3)=NN2C(=O)CCl)cc1OC (stereo not given) | 96 | x | x | x | x
CC(C)(C)c1ccc(C(=O)Nc2cccc(-n3cnnn3)c2)cc1 | 71 | x | x | x | x
Cc1ccc(C2CC2c2n[nH]c(=S)n2-c2ccc(Cl)cc2)cc1 (stereo not given) | 71.9 | n | n | n | n

Assay outcomes: PubChem BioAssay, several laboratories
